IDH1 R132H inh – blocks human IDH1 R132H reductase activity; 70,000 compounds, 0.18% hits; diaphorase/resazurin fluorescence, 60 min; inhibition, % at 10 µM; O75874; in the data active = inhibition above about 34%; inconclusive = no clear call, values can overlap the other calls; inactive = below about 11%;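 note: 0% = DMSO and 100% = no enzyme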
Target sequence (O75874 whole entry R132H): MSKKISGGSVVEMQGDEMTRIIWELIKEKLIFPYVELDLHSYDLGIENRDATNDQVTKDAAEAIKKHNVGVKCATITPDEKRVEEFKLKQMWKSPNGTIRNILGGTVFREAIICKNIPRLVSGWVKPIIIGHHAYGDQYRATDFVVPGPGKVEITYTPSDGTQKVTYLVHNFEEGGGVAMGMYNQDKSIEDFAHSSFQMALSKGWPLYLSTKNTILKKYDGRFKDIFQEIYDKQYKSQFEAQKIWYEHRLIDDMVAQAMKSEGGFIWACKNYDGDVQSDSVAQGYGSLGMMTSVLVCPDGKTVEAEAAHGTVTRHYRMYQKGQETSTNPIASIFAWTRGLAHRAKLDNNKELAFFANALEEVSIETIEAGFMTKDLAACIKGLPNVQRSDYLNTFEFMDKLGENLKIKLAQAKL
T cruzi growth-1 – blocks T. cruzi growth in NIH3T3 culture; T. cruzi beta-gal in NIH3T3, GalScreen luminescence, 90 h; inhibition, % at 8.34 µM; 77,000 compounds, 5.9% hits; AID 624255;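 active = mean inhibition above about 93%, with at least 55% of replicates each passing it, limit read from the data, passing the limit was not always enough; inconclusive = only one of those two conditions holds; inactive = neither condition holds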
GASC1 inh – KDM4C (human) demethylase inhibition | GST-KDM4C 2-372, H3K9me3 peptide, LANCE TR-FRET | inhibition, % at 12.5 µM | AID 720574 | 96,000 compounds, 0.15% hits;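 active = mean replicate inhibition above about 25%, with at least 55% of replicates also reaching it, limit read from the data, passing the limit was not always enough; inconclusive = only one of those two conditions met; inactive = neither condition met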
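Material: GST-tagged GASC-1 (JMJD2C) catalytic fragment, aa 2-372 / Quantity: enzyme final amount 10 nM / Medium: HEPES buffer, pH 7.5, plus ascorbate / Doses: one test concentration per compound / Incubation: 30 min reaction, 60 min detection, RT / Measured by: LANCE TR-FRET / Read-out: inhibition from TR-FRET ratio decrease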
Pf Dd2 growth – blocks growth of Plasmodium falciparum Dd2 parasites | activity change, % at 10 µM | 94,000 compounds, 2.3% hits | P. falciparum Dd2 growth, SYBR Green, 72 h; hits give low values | AID 1159554; in the data active = activity change below about -80%; inconclusive = no clear call, values can overlap the other calls
T cruzi growth-2 – inhibitors of T. cruzi proliferation | shares compounds with T cruzi growth-1 | T. cruzi beta-gal in NIH3T3, GalScreen luminescence, 90 h | inhibition, % at 8.35 µM | 5,600 compounds, 72% hits;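 active = mean replicate inhibition above about 95% and at least 55% of replicates individually reaching it, limit read from the data; inconclusive = only one of the two criteria is met; inactive = neither criterion is met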
T cruzi growth-3 – blocks T. cruzi growth in NIH3T3 host cells; inhibition, % at 2.09 µM; T. cruzi beta-gal in NIH3T3, GalScreen luminescence, 90 h; shares compounds with T cruzi growth-1; 5,600 compounds, 21% hits; AID 651740;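 active = mean inhibition above about 95%, with at least 55% of replicates also reaching it, limit read from the data; inconclusive = meets just one of the two conditions; inactive = meets neither condition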;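 note: plate controls were neutral control median for no effect and positive control median for full effect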
NIH3T3 tox – NIH/3T3 (mouse) viability loss. shares compounds with T cruzi growth-1. NIH/3T3 viability, CellTiter-Glo ATP luminescence, 90 h. cytotoxicity (signal decrease), % at 8.35 µM. 5,600 compounds, 14% hits. AID 651742;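 active = mean signal decrease across replicates above about 35% based on untreated-well scatter, with enough replicates individually passing, limit read from the data; inconclusive = no rule stated though some were filed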;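 note: 0% = median of neutral control wells and 100% = median of positive control wells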
NIH3T3 tox 2 – kills mouse NIH/3T3 fibroblasts; shares compounds with T cruzi growth-1; NIH/3T3 viability, CellTiter-Glo ATP luminescence, 90 h; inhibition, % at 24.9 µM; 5,600 compounds, 56% hits;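 active = mean loss of cell viability signal at or above a set limit, and enough replicates individually reaching it; inconclusive = meets only the mean limit or only the replicate share; inactive = meets neither condition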;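 note: 0% = median of neutral control wells and 100% = median of positive control wells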
The depositor's hits bear a star; ? = inconclusive; · = not tested or not shown. Shown are actives, neighbours in structure and some others; about 5.9% of the full set was active somewhere.

SMILES | IDH1 R132H inh | T cruzi growth-1 | GASC1 inh | Pf Dd2 growth | T cruzi growth-2 | T cruzi growth-3 | NIH3T3 tox | NIH3T3 tox 2
C[C@@H]1CN([C@H](C)CO)S(=O)(=O)c2ccc(-c3ccncc3)cc2O[C@H]1CN(C)C | 2 | 24 | 4 | 25 | · | · | · | ·
CC=Cc1ccc2n(c1=O)C[C@@H]1[C@@H](CO)[C@H](C(=O)Nc3ccc(-c4ccccc4)cc3)[C@H]2N1C(=O)CC (mixture of isomers) | · | 135* | -3 | · | 103* | 13 | 24 | 48*
C[C@H]1CN([C@@H](C)CO)C(=O)c2cc(NS(=O)(=O)c3ccc(Cl)cc3)ccc2O[C@@H]1CN(C)Cc1ccc(-c2ccccc2)cc1 | -2 | 111* | -1 | 48 | 103* | 21 | -2 | 104*
C[C@H](CO)N1C[C@H](C)[C@@H](CN(C)S(=O)(=O)c2cccc(F)c2)Oc2ncc(C#CC3CCCC3)cc2C1=O | -4 | 119* | 2 | -72 | 104* | 88 | 6 | 98*
C[C@H]1CCCCO[C@@H](CN(C)C(=O)Nc2ccc(C(F)(F)F)cc2)[C@@H](C)CN([C@@H](C)CO)C(=O)c2cc(NS(=O)(=O)c3ccc(Cl)cc3)ccc2O1 | · | 2 | -2 | -36 | · | · | · | ·
COC(=O)C[C@@H]1CC[C@@H]2[C@H](COc3ccc(NC(=O)c4ccc(F)cc4)cc3C(=O)N2C)O1 | · | 10 | 1 | -29 | · | · | · | ·
C[C@H](CO)N1C[C@H](C)[C@@H](CN(C)C(=O)Nc2ccccc2)Oc2ccc(NC(=O)Nc3ccc4c(c3)OCO4)cc2CC1=O | 1 | 6 | 4 | 6 | · | · | · | ·
C[C@@H]1CCCCO[C@@H](CN(C)C(=O)C2CCCCC2)[C@H](C)CN([C@@H](C)CO)C(=O)c2cc(NC(=O)Nc3cccc4ccccc34)ccc2O1 | -2 | 116* | -1 | -2 | 104* | 73 | -15 | 8
COc1cccc(-c2cnc3c(c2)C(=O)N([C@H](C)CO)C[C@H](C)[C@H](CN(C)Cc2ccccc2)O3)c1 | -2 | 16 | -1 | -1 | · | · | · | ·
Cc1ccc(S(=O)(=O)Nc2ccc3c(c2)C(=O)N([C@H](C)CO)C[C@@H](C)[C@H](CN(C)Cc2ccccc2)OCCCC[C@@H](C)O3)cc1 | · | 93* | -1 | -76 | 109* | 66 | 3 | 86*
C[C@H](O)C#Cc1ccc([C@@H]2[C@H](CO)N3CCCCN(S(=O)(=O)c4ccccc4)C[C@@H]23)cc1 | · | 114* | 2 | -21 | 19 | 13 | -1 | 19
Cc1cc(C(=O)Nc2cccc3c2O[C@@H](CN(C)Cc2ccccc2)[C@@H](C)CN([C@H](C)CO)C3=O)n(C)n1 | 1 | 26 | 2 | 10 | · | · | · | ·
C[C@@H]1CN([C@@H](C)CO)S(=O)(=O)c2ccc(-c3ccncc3)cc2O[C@H]1CN(C)C(=O)CC1CC1 | 1 | 118* | 5 | -6 | 84 | 86 | 3 | ?
COc1ccc(S(=O)(=O)N(C)C[C@@H]2Oc3cc(C4=CCCC4)ccc3S(=O)(=O)N([C@H](C)CO)C[C@@H]2C)cc1 | 0 | 120* | 0 | -38 | 101* | 78 | 34 | 49*
C[C@@H]1CCCCO[C@H](CN(C)Cc2ccc(C(F)(F)F)cc2)[C@H](C)CN([C@@H](C)CO)C(=O)c2cc(NS(=O)(=O)c3cccs3)ccc2O1 | 1 | 113* | -2 | -44 | 97* | 104* | 18 | 103*
Cc1ccccc1S(=O)(=O)N1CC[C@H]2[C@H](CO)Nc3ccc(-c4ccccc4F)cc3[C@H]21 | · | 109* | -2 | -7 | 99* | 31 | 43* | 103*
Cc1noc(C)c1NC(=O)Nc1ccc2c(c1)C(=O)N([C@@H](C)CO)C[C@H](C)[C@H](CN(C)C(=O)NC1CCCCC1)OCCCC[C@@H](C)O2 | · | · | 0 | 12 | · | · | · | ·
C[C@H]1CN([C@@H](C)CO)C(=O)Cc2cc(NC(=O)c3ccncc3)ccc2O[C@H]1CN(C)Cc1ccc(Oc2ccccc2)cc1 | 0 | 97* | -2 | 13 | 98* | 48 | 33 | 104*
